Here are results for four compounds from ChEMBL document CHEMBL1129979, “Conformationally constrained deltorphin analogs with 2-aminotetralin-2-carboxylic acid in position 3” (J Med Chem, 1997).

In one assay the target is Mu-type opioid receptor (Rattus norvegicus, UniProt P33535). The assay is described as follows: The binding affinity was measured using [3H]- DAGO against Opioid receptor mu 1 of rat brain.
For assay [1], the target named is Kappa-type opioid receptor (Rattus norvegicus, UniProt P34975).
Assay [2] deals with T1, Delta-type opioid receptor (Rattus norvegicus, UniProt P33533). As to the kind of experiment: The binding affinity was measured using [3H]-DIDII against Opioid receptor delta 1 of rat brain.
The target in assay [3] is T1, Delta-type opioid receptor. As to the kind of experiment: The binding affinity was measured using [3H]naltrindole against Opioid receptor delta 1 of rat brain.
Another assay is filed under the species Mus musculus. As to the kind of experiment: The inhibitory concentration activity was measured on electrically induced contraction of the mouse vas deferens (MVD). In kind it is functional. Put shortly: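 Mouse vas deferens is mounted between platinum axial wire electrodes in Mg-free Krebs bicarbonate at 34 °C, gassed with 95% O2/5% CO2, under 0.5 g tension. After 15 min equilibration, it is stimulated transmurally at 0.1 Hz, 2 ms, 40 V (supramaximal). Dose-response curves are built by the single-dose method. IC50 is the concentration giving 50% reduction of contractions, from a Hill-equation least-squares fit of mean data.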

The species named for a further assay is Cavia porcellus. As to the kind of experiment: The inhibitory concentration activity was measured on guinea pig ileum (GPI). Type of assay: functional. Put shortly: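 Guinea pig ileum myenteric plexus-longitudinal muscle strips are mounted between platinum axial wire electrodes in Krebs bicarbonate at 37 °C, gassed with 95% O2/5% CO2, under 1 g tension. Strips are stimulated transmurally at 0.1 Hz, 1 ms, 40 V (supramaximal) and equilibrated 60 min before peptides are added. Single-dose dose-response curves are fitted to the Hill equation by least squares on mean data. IC50 is the concentration giving 50% reduction of contractions.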

In assay [4] the target is T1, Delta-type opioid receptor. As to the kind of experiment: The binding affinity was measured using [3H]- TIPPsi against Opioid receptor delta 1.

Sequence of Kappa-type opioid receptor (P34975 whole entry): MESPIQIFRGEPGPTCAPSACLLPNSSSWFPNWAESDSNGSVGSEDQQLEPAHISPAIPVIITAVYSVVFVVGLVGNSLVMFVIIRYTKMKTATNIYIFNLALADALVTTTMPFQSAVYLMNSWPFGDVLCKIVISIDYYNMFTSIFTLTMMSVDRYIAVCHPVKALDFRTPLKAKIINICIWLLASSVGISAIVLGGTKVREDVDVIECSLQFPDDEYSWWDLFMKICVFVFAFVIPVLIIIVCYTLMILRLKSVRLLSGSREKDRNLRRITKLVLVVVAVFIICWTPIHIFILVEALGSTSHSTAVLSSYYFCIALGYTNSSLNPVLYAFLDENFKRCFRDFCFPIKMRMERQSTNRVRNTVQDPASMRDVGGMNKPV
Sequence of Mu-type opioid receptor (P33535 whole entry): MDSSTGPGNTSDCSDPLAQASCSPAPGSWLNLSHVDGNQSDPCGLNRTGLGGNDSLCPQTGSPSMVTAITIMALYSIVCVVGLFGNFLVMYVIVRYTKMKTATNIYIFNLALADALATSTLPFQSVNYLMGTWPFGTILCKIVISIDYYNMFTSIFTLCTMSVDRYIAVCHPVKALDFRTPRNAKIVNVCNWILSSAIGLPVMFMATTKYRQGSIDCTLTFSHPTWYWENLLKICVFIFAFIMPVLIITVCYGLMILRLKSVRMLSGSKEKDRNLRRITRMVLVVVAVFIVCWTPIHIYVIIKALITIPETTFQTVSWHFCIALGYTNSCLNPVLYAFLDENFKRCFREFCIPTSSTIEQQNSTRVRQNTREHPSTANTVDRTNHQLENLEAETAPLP
T1 sequence (P33533 whole entry): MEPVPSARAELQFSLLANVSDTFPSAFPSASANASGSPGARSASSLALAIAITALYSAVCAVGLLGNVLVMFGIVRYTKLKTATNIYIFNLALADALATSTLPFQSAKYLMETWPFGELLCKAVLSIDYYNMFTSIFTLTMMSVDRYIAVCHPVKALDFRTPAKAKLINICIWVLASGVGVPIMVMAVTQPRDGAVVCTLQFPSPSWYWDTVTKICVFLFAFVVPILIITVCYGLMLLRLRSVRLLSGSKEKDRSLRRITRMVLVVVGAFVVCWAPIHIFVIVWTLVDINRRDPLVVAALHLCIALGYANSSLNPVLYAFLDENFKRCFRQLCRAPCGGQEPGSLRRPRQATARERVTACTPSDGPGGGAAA

By Ki is commonly meant the equilibrium dissociation constant of an inhibitor or competing ligand from its target. In general, IC50 refers to the midpoint of a concentration-inhibition curve. A higher IC50 goes with weaker potency in that assay. In the case of `CC[C@H](C)[C@H](NC(=O)[C@H](CC(=O)O)NC(=O)[C@H](Cc1ccccc1)NC(=O)[C@@H](C)NC(=O)[C@@H](N)Cc1ccc(O)cc1)C(=O)N[C@H](C(=O)NCC(N)=O)[C@@H](C)CC`, the Ki was 3220 nM at Mu-type opioid receptor; > 10000 nM in assay [1]; 0.056 nM in assay [2]; 0.047 nM in assay [3]; 0.018 nM in assay [4]. Also, the IC50 stood at 0.082 nM in the assay listed under Mus musculus and 4210 nM in the assay filed under Cavia porcellus.
With `CC(C)[C@H](NC(=O)[C@H](CC(=O)O)NC(=O)[C@H](Cc1ccccc1)NC(=O)[C@H](C)NC(=O)[C@@H](N)Cc1ccc(O)cc1)C(=O)N[C@H](C(=O)NCC(N)=O)C(C)C`, the values for the IC50 in the assay listed under Mus musculus and in the assay listed under Cavia porcellus were 0.32 nM and > 3000 nM, respectively.
Regarding `CC[C@H](C)[C@H](NC(=O)[C@H](CCC(=O)O)NC(=O)[C@]1(NC(=O)[C@@H](C)NC(=O)[C@@H](N)Cc2ccc(O)cc2)CCc2ccccc2C1)C(=O)N[C@H](C(=O)NCC(N)=O)[C@@H](C)CC`, the Ki at Mu-type opioid receptor was 731 nM; in assay [1], > 10000 nM; in assay [2], 0.035 nM; in assay [3], 0.515 nM; in assay [4] it was 0.38 nM. Moreover, the IC50 in the assay listed under Mus musculus came out at 0.09 nM; in the assay filed under Cavia porcellus, 19600 nM.
`CC[C@H](C)[C@H](NC(=O)[C@H](CCC(=O)O)NC(=O)[C@H](Cc1ccccc1)NC(=O)[C@@H](C)NC(=O)[C@@H](N)Cc1ccc(O)cc1)C(=O)N[C@H](C(=O)NCC(N)=O)[C@@H](C)CC`: the Ki on Mu-type opioid receptor is 3190 nM; in assay [1] it was > 10000 nM. Moreover, the IC50 in the assay listed under Mus musculus is 0.5 nM; in the assay filed under Cavia porcellus it was 67200 nM.
